Active and inactive are the calls of the source. No cut-off for these calls is given here.
Tests used:
[1] = tested on: Jurkat E6.1; assay: (§1) Effect of compound on cryopreserved human Jurkat E6.1 cells recovery assessed as increase in post-thaw cell recovery at 200 mM preincubated for 24 hrs followed by media replacement and cryopreserved at -1 degreeC/min to -80 degreeC/min and measured after 24 hrs post-thaw by trypan blue exclusion method (Rvb=63 %); assay type: functional
Method in brief: (§2)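 Cells were pre-incubated 24 h in medium with amino acid at the stated density, then the medium was replaced with fresh additive-free medium. Cells were adjusted to 1 × 10^6 cells per mL and held 10 min at room temperature in medium with 5% DMSO. They were cooled at −1 °C min−1 to −80 °C and stored ≥24 h. Thawing was 5 min in a 37 °C water bath, followed by culture at 37 °C, 5% CO2. Recovery relative to pre-freeze count was determined by trypan blue exclusion.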

[2] = tested on: Jurkat E6.1; assay: Cytotoxicity against human Jurkat E6.1 cells assessed as decrease in metabolic activity at 200 mM incubated for 24 hrs by resazurin assay; assay type: toxicity, cell-based; details: jurkat e6.1, 24 h, 200000 µM
Method in brief: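 Cells were incubated 24 h at 37 °C in medium containing 200 mM additive, then readjusted to 1 × 10^6 cells per mL. They were resuspended in resazurin solution made in additive-free complete medium and incubated 3 or 4 h at 37 °C. Fluorescence was read at 590/35 nm emission and expressed as % of untreated control. Mean ± SD, at least three independent experiments.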

[3] = Cytotoxicity against human Jurkat E6.1 cells assessed as cell growth inhibition at 200 mM incubated for 24 hrs by trypan blue exclusion method relative to control; assay type: toxicity, cell-based; details: read-out: Activity
Method in brief: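 Amino acid additives dissolved in complete Advanced RPMI 1640 (base medium contains 0.17 mM L-proline, 0.10 mM L-alanine) and sterile filtered. Jurkat cells seeded at 1 × 10^6 mL−1 and held 24 h at 37 °C, 5% CO2 without freezing. Counts taken every 4 h, with live/dead scored by trypan blue exclusion on an automated counter. Growth and viability were compared with additive-free medium; mean ± SD of independent experiments.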

[4] = tested on: Jurkat E6.1; assay: as §1, with “cell recovery at 0.8 millions/ml cell density at 200” for “cell recovery at 200”, “exclusion method” for “exclusion method (Rvb=63 %)”; assay type: functional, cell-based; method in brief: as §2
[5] = tested on: Jurkat E6.1; assay: as §1, with “cell recovery at 0.5 millions/ml cell density at 200” for “cell recovery at 200”, “exclusion method” for “exclusion method (Rvb=63 %)”; assay type: functional; method in brief: as §2
[6] = Cytotoxicity against human Jurkat E6.1 cells assessed as cell growth inhibition at 100 mM incubated for 24 hrs by trypan blue exclusion method relative to control

| Structure (SMILES) | Activity [1] [%] | Activity [2] | inhibition at 24 h, 200000 µM [3] [%] | Activity [4] | Activity [5] [%] | inhibition at 24 h, 100000 µM [6] [%] |
| --- | --- | --- | --- | --- | --- | --- |
| C[C@H](N)C(=O)O [ALANINE] | 49 | Non-Toxic | 72 | Active | 83 |  |
| O=C(O)[C@H]1CCCN1 [D-PROLINE] | 52 | Toxic | 107 |  |  |  |
| O=C(O)[C@@H]1CCCN1 [PROLINE] | 70 | Non-Toxic | 46 | Active | 77 | 34 |

From ChEMBL document CHEMBL5329173, “Proline pre-conditioning of Jurkat cells improves recovery after cryopreservation” (RSC Med Chem, 2023)
